Reference: ChEMBL document CHEMBL1125219, “A selective, reversible, competitive inhibitor of monoamine oxidase A containing no nitrogen, with negligible potentiation of tyramine-induced blood pressure rise” (J Med Chem, 1991)

How the values were obtained:
[1] = target: T1, Amine oxidase [flavin-containing] A (Rattus norvegicus, UniProt P21396); assay: The compound was tested ex vivo for percentage inhibition of Monoamine Oxidase A in rat brain at 30 mg/kg; assay type: functional, organism-based; set-up: dose 30 mg/kg
T1 sequence (P21396 whole entry): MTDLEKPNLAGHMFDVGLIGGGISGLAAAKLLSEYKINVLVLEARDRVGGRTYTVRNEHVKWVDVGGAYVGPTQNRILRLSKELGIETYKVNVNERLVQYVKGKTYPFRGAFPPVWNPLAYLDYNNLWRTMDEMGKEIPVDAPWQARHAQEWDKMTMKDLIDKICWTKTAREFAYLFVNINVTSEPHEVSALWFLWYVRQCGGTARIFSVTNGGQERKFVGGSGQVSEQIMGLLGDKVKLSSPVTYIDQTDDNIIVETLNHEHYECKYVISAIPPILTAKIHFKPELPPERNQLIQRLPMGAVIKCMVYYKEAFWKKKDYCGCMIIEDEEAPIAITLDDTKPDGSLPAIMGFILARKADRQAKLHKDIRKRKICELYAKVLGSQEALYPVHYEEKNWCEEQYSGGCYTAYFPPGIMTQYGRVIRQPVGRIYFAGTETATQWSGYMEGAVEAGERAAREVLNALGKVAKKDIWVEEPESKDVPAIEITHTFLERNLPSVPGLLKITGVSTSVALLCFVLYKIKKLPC

[2] = target: T1, Amine oxidase [flavin-containing] A; assay: The compound was tested in vitro for inhibition of Monoamine Oxidase A from rat brain
Method in brief: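 Double-label radiometric assay on washed rat brain mitochondria with the test agent in vitro. Substrates were at about twice Km, and each activity was independent of the other.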

[3] = target: T1, Amine oxidase [flavin-containing] A; assay: The compound was tested ex vivo for inhibition of Monoamine Oxidase A in rat brain; assay type: functional, tissue-based
[4] = target: T1, Amine oxidase [flavin-containing] A; assay: The compound was tested ex vivo for percentage inhibition of Monoamine Oxidase A in rat brain at 20 mg/kg; NS=No significant inhibition; assay type: functional, organism-based; set-up: dose 20 mg/kg
[5] = target: T1, Amine oxidase [flavin-containing] A; assay: The compound was tested ex vivo for percentage inhibition of Monoamine Oxidase A in rat brain at 20 mg/Kg; assay type: functional, tissue-based
[6] = target: T1, Amine oxidase [flavin-containing] A; assay: In vitro binding affinity towards Monoamine Oxidase A in rat
[7] = target: T1, Amine oxidase [flavin-containing] A; assay: In vivo effective dose against Monoamine Oxidase A in rat brain; assay type: functional, organism-based
[8] = target: T2, Amine oxidase [flavin-containing] A (Homo sapiens, UniProt P21397); assay: In vitro binding affinity towards Monoamine Oxidase A in human
T2 sequence (P21397 whole entry): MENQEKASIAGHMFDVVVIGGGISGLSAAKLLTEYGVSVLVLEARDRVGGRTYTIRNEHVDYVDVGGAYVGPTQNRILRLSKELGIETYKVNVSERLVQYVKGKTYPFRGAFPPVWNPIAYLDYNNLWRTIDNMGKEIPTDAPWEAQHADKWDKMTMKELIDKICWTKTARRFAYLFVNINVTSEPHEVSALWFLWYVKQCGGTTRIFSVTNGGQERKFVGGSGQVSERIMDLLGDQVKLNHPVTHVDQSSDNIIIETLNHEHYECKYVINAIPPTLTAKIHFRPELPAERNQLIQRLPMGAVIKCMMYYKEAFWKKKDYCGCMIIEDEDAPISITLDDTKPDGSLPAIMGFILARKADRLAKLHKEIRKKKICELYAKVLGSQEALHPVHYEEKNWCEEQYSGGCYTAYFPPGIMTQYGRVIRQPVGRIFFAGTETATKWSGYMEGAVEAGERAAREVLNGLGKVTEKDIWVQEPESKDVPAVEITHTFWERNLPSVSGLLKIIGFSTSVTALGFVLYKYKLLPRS

| SMILES | IC50 [2] | ED50 [3] | other results |
| --- | --- | --- | --- |
| CC(=O)c1cccc2c1S(=O)(=O)c1ccccc1O2 | 2000 nM | – | inhibition at 30 mg/kg [1]: 70% |
| CC(O)c1cccc2c1S(=O)(=O)c1ccccc1O2 (configuration not stated) | 400 nM | 30 mg/kg | – |
| O=C(O)Cc1cccc2c1S(=O)(=O)c1ccccc1O2 | 30000 nM | – | Inhibition [4]: Not Active |
| C=Cc1cccc2c1S(=O)(=O)c1ccccc1O2 | 40 nM | 20 mg/kg | – |
| O=S1(=O)c2ccccc2Oc2cccc(CCO)c21 | 20 nM | – | inhibition at 20 mg/kg [5]: 55% |
| O=S1(=O)c2ccccc2Oc2cccc(C(O)CO)c21 (configuration not stated) | 1200 nM | 20 mg/kg | – |
| CCc1cccc2c1S(=O)(=O)c1ccccc1O2 | 35 nM | 20 mg/kg | Ki [6]: 10 nM; ED50 [7]: 8 mg/kg; Ki [8]: 10 nM |
